The entries come from a sample that favours hits as a whole.
PTEN del growth – growth suppression of PTEN-null HCT116, primary screen, cell-based, CellTiter-Glo | HCT116 PTEN-null viability, 60 h; stronger effect = lower value | viability, % at 10 µM | 1.2% of 140,000 active | AID 827, 2007;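 active = viability at or below a set limit, 4 SD under the median of all tested compounds, cut at about 3.7% in these data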;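 note: PTEN knockout HCT116 line with beta catenin targeted HCT116 as companion control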
Lung fibro prol – antiproliferative effect on LL 47 fibroblasts – human, LL 47 cells, CellTiter-Glo luminescence, primary screen; 1.1% of 85,000 active; viability, % at 10 µM; AID 719, 2007; LL 47 human lung fibroblast viability, ATP luminescence; stronger effect = lower value;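 active = viability at or below 50% in the single dose screen; inactive = viability above 50%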;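 note: compound exposure lasted 72 h before the ATP readout; 100% = median luminescence of untreated cell-only wells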
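Signal: luminescent ATP detection, CellTiter-Glo; assay system: LL 47 human lung fibroblasts; input: 1,150 cells/well; incubation: overnight cell rest, 72 h compound treatment at 37 °C; measure: % viability versus median cells-only luminescence; medium: IMEM growth medium with 15% fetal bovine serum; dosing: compound addition at 0.1% DMSO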
HCT116 bCat-KO – primary screen for growth suppressors in beta-catenin knockout HCT116 cells (colon tumor, human). viability, % at 10 µM. HCT116 beta-catenin knockout viability, CellTiter-Glo, 60 h; stronger effect = lower value. AID 818, 2007. 1.5% of 140,000 active;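 active = viability at or under a set limit, the compound median less 4 SD, cut at about 6% in these data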;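 note: 0% = Hyamine 1622 control at 20 µM and 100% = untreated cell control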
H69AR growth 86K – proliferation blockers of H69AR lung cancer cells, primary screen, cell-based, human, 86K library | 6% of 85,000 active | viability, % at 10 µM | H69AR lung tumor viability, ATP luminescence, 72 h; stronger effect = lower value;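 active = viability at or below 40%; inactive = viability above 40%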;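 note: multidrug resistant small cell line overexpressing MRP-1 efflux transporter; 100% = mean luminescence of untreated control wells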
HUVEC inhibit – inhibitors of HUVEC proliferation, primary screen, cell-based, 384-well | CellTiter-Glo luminescence, 72 h; stronger effect = lower value | viability, % at 10 µM (by protocol) | 1.1% of 86,000 active | AID 648, 2007;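 active = viability at or below 30%; inactive = viability above 30%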;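 note: 100% = median luminescence of DMSO-only cell control wells on each plate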
The depositor's hits bear a star; . = no result shown.

SMILES	PTEN del growth	Lung fibro prol	HCT116 bCat-KO	H69AR growth 86K	HUVEC inhibit
Cc1cc(C)cc(NC2=NC3(CCCCC3)N=C(N)N2)c1	22	56	21	18*	63
CC1CCCN(S(=O)(=O)c2ccc(NC(=O)Cn3nnc(-c4ccccc4F)n3)cc2)C1 (configuration not stated)	106	98	96	45	63
C/C(=N/O)c1ccc2c(c1)OCCOCCOc1cc(/C(C)=N/O)ccc1OCCOCCO2	60	.	56	.	.
CCOC(=O)C1=c2/c(=C/c3ccccc3OC)c(N)c(C#N)n2C(=O)C(c2ccccc2OC)S1 (configuration not stated)	.	55	20	3.4*	27*
Cn1cc([N+](=O)[O-])c(C(=O)Nc2ccn(Cc3c(F)c(F)cc(F)c3F)n2)n1	3.1*	.	3.0*	.	.
COc1ccc(OCCn2nnc(-c3ccc(Cl)cc3)n2)cc1	99	.	96	.	.
COc1ccc(C2NC(=O)c3sc(=S)n(-c4ccccc4)c3N2)cc1 (configuration not stated)	3.2*	108	41	95	72
CCOC(=O)c1cnc(SCc2nc(N)nc(Nc3ccccc3)n2)nc1N	37	97	46	32*	106
COc1ccc(Cl)cc1NC(=O)c1cccc(NC(=O)CCC(=O)O)c1	102	.	82	.	.
OCc1ccnc2c(O)cccc12	2.9*	.	3.2*	.	.
Cc1ccc(S(=O)(=O)c2c(C)nn(C(C)(C)C)c2OC(=O)C(C)(C)C)cc1	96	96	75	95	89
Cc1nc(-c2ccc(O)c(O)c2)cs1	10	74	10	45	69
COc1ccc(C(=O)Nc2ccc(NC(=O)c3cnccn3)cn2)cc1	104	.	101	.	.
Cc1oc(-c2ccc(Cl)cc2)nc1CN1CCC(C(=O)N2CCN(Cc3ccccc3)CC2)CC1	7	82	2.0*	83	16*
CC(C)[C@H](NC(=O)c1cccc(S(=O)(=O)N2CCOCC2)c1)C(=O)Nc1nc2ccccc2s1	80	.	75	.	.
N#Cc1c(NC(=O)CSc2nc(N)cc(=O)[nH]2)sc2c1CCCCCC2	77	88	60	79	95
CCC1Oc2ccc(C)cc2N(CC(=O)N(Cc2cccnc2)Cc2ccc(C)o2)C1=O (configuration not stated)	78	97	76	58	89
N=c1n(CCN2CCCC2)c2ccccc2n1CC(O)c1ccco1 (configuration not stated)	86	97	92	84	86
C=CCn1c(SCC(=O)Nc2ccccc2OC)nnc1-c1ccco1	71	91	69	87	84
O=C(Nc1nc2ccc(S(=O)(=O)N3CCCC3)cc2s1)c1ccco1	106	.	105	.	.
COc1ccc(C(=O)/C=C/c2ccc(F)cc2)c(OC(=O)c2ccc([N+](=O)[O-])cc2)c1	3.3*	.	7	.	.
COc1ccccc1CNC(=O)C1CCN(Cc2nc(-c3cccc(Cl)c3)oc2C)CC1	24	89	22	40*	56
Cc1ccc(S(=O)(=O)NNC(=O)NC23CC4CC(CC(C4)C2)C3)cc1	98	.	80	.	.
Oc1[nH]c(=S)sc1/C=C1\C(c2ccccc2)=Nc2ccccc21	70	.	81	.	.
Cc1ccc(C)c(N2CCN(CCCNC(=O)Cn3cc4c(n3)CCC(C)C4)CC2)c1 (configuration not stated)	9	73	10	46	15*
SMILES	PTEN del growth	Lung fibro prol	HCT116 bCat-KO	H69AR growth 86K	HUVEC inhibit
C=C(C)COc1ccc(-c2[nH]ncc2-c2ccc(Br)cc2)c(O)c1	2.2*	.	1.8*	.	.
CC(=O)c1cccc(NC(=O)Cc2coc3cc4c(cc23)CCC4)c1	81	.	86	.	.
COC(=O)c1nn(-c2ccccc2)nc1-c1nn(-c2ccccc2)nc1C(=O)OC	84	91	90	26*	88
COc1ccc(C2=NOC(C(=O)NCc3ccc(F)cc3)C2)cc1OC (configuration not stated)	15	46*	12	28*	47
O=C(CC(SCCO)c1ccc2c(c1)OCO2)c1ccco1 (configuration not stated)	95	87	107	16*	85
CN(C)c1ccc(O)c2c1CC1CC3[C@@H](N(C)C)C(=O)C(C(N)=O)=C(O)[C@]3(O)C(=O)C1=C2O (some centres not stated)	66	84	71	35*	93
Cn1cnc([N+](=O)[O-])c1S(=O)(=O)c1ccc(Cl)cc1	1.7*	.	1.6*	.	.
COc1ccc(N2C(=O)NC3CC2(C)Oc2ccc(Cl)cc23)cc1OC (configuration not stated)	72	91	77	26*	96
CC1CC(C(F)F)n2nc(C(=O)Nc3sc4c(c3C#N)CCC(C(C)(C)C)C4)nc2N1 (configuration not stated)	71	53	80	18*	21*
N=c1c2c(-c3ccccc3)c(-c3ccccc3)n(Cc3ccccc3)c2ncn1CCO	1.6*	22*	1.2*	1.9*	3.3*
Cc1sc2nc(C3CC3)nc(NCCNS(=O)(=O)c3ccccc3)c2c1C	83	91	87	22*	79
CCCN(CCC)C(=S)NC(=O)c1ccc(-c2ccccc2)cc1	87	.	85	.	.
Cc1cc(C)c2nc(NNC(=O)c3cc(-c4cccs4)nc4ccccc34)sc2c1	4	.	6	.	.
CN1CCN(Cc2ccc(OCc3ccccc3)cc2)CC1	95	.	89	90	98
O=C(Nc1ncccn1)c1cc([N+](=O)[O-])cc([N+](=O)[O-])c1	81	.	99	.	.
Cc1ccc(S(=O)(=O)N(C)C)cc1NC(=O)COC(=O)/C(=C/c1ccc(F)cc1)c1cccs1	56	.	67	.	.
CCN(CC)CCn1c2ccccc2c2cnc(N)c(C#N)c21	4	22*	4.3*	29*	77
N#C/C(=C\c1sc(N2CCOCC2)nc1-c1ccccc1)C(=O)Nc1cccc2ccccc12	2.3*	.	3.9*	.	.
CCOC(=O)Cn1c(=O)oc2cc(S(=O)(=O)Nc3ccc(N(CC)CC)cc3C)ccc21	21	6.0*	6	94	2.4*
CCOC(=O)c1c(C)c(-c2ccccc2)n(CC(=O)NCCC(C)C)c1C	83	103	87	87	89
N=c1c2c(-c3ccccc3)c(-c3ccccc3)n(Cc3ccco3)c2ncn1CCCn1ccnc1	2.1*	.	2.2*	.	.
COC(=O)c1[nH]c2c(c1C)C(=O)CC(c1cccs1)C2 (configuration not stated)	14	47*	10	34*	46
Cc1ccnc(NC(=O)c2cccc(NS(=O)(=O)c3ccccc3C)c2)c1	111	.	87	.	.
CCOc1cccc(NCc2cc3c(C(C)(C)C)nn(-c4ccccc4)c3[nH]c2=O)c1	92	91	84	48	100
COc1ccc(-c2cc(C(=O)NCc3cn(C)nc3C)c3ccccc3n2)cc1OC	84	.	84	.	.
SMILES	PTEN del growth	Lung fibro prol	HCT116 bCat-KO	H69AR growth 86K	HUVEC inhibit
O=C(NCc1ccco1)c1nc2c(nnn2Cc2ccccc2Cl)c(=O)[nH]1	7	31*	8	25*	14*
CC(C)(C)C1CC=C2C(C#N)=C(N)C(C#N)(C#N)C(c3cccs3)C2C1 (configuration not stated)	.	88	.	65	2.1*
O=C(CCc1ccccc1)NC(NC(=S)Nc1ccc(Br)cc1)C(Cl)(Cl)Cl (configuration not stated)	81	77	84	8.3*	37
N#Cc1ccc2ccn(CC(=O)NCc3ccccc3)c2c1	25	92	26	36*	75
O=C(CSc1nc(-c2ccccc2)c(-c2ccccc2)[nH]1)NCc1ccco1	35	83	42	92	46
Cc1ccc(-n2nnnc2C(Cl)c2nnnn2-c2ccc(C)cc2)cc1	1.1*	.	1.6*	.	.
